Laboratory results published in ChEMBL document CHEMBL1134649, “Syntheses and structure--activity relationships of novel apio and thioapio dideoxydidehydronucleosides as anti-HCMV agents” (J Med Chem, 2001).
Converted amounts (≈) assume the structure as drawn.

What was measured:
[1] = tested on: Human betaherpesvirus 5; test: Antiviral activity was determined against Human cytomegalovirus (HCMV) strain AD-169 using CPE inhibition assay; format: functional, organism-based
Summary of the method: (§1)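 HEL cells in stationary phase were infected at 2–4 CCID50 per well and the virus was adsorbed 2 h at 37 °C. Unadsorbed virus was removed and compound in MEM/2% FBS was added, in duplicate per concentration, for 6 days. CPE was read either microscopically (70% ethanol fixation, Giemsa stain) or by fluorescein diacetate fluorescence (485/538 nm). EC50 was taken from semilog plots of %CPE against concentration.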

[2] = tested on: Human betaherpesvirus 5; test: Antiviral activity was determined against Human cytomegalovirus (HCMV) strain Davis using CPE inhibition assay; format: functional, organism-based; summary of the method: as §1
[3] = tested on: HEL 299; test: Cytotoxic concentration of compound was tested against HEL299(human embryonic lung fibroblast) cells using cytotoxic assay; format: functional
Summary of the method: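 Run as a mock-infected control alongside the antiviral assay in HEL cells, with the same 6-day incubation in MEM/2% FBS. Viability was read by propidium iodide fluorescence in place of fluorescein diacetate. CC50 is the concentration giving 50% loss of viability.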

Compound | EC50 [1] [mg/L] | EC50 [2] [mg/L] | CC50 [3] [mg/L]
O=c1[nH]c(=O)n(C2C=C(CO)CO2)cc1Br (stereo not given) | 33.7 (≈ 117 µM) | 25.4 (≈ 87.9 µM) | > 100
O=c1ccn(C2C=C(CO)CS2)c(=O)[nH]1 (stereo not given) | > 100 | > 100 | > 100
Cc1cn(C2C=C(CO)CO2)c(=O)[nH]c1=O (stereo not given) | 33.3 (≈ 149 µM) | 16.6 (≈ 74 µM) | > 100
O=c1[nH]c(=O)n(C2C=C(CO)CO2)cc1F (stereo not given) | 6.9 (≈ 30.2 µM) | 2.81 (≈ 12.3 µM) | > 100
Nc1nc2c(ncn2COC(CO)CO)c(=O)[nH]1 [GANCICLOVIR] | 1.09 (≈ 4.27 µM) | 0.61 (≈ 2.39 µM) | > 10

More lines, main results first:

EC50 [1] [mg/L] | EC50 [2] [mg/L] | Compound | CC50 [3] [mg/L]
> 100 | > 100 | Cc1cn(C2C=C(CO)CS2)c(=O)[nH]c1=O (stereo not given) | > 100
44.1 (≈ 131 µM) | 27.2 (≈ 80.9 µM) | O=c1[nH]c(=O)n(C2C=C(CO)CO2)cc1I (stereo not given) | > 100
11.7 (≈ 55.7 µM) | > 33.3 | O=c1ccn(C2C=C(CO)CO2)c(=O)[nH]1 (stereo not given) | 33.3 (≈ 158 µM)
41.7 (≈ 170 µM) | 25.1 (≈ 103 µM) | O=c1[nH]c(=O)n(C2C=C(CO)CO2)cc1Cl (stereo not given) | 63.3 (≈ 259 µM)
64.9 (≈ 515 µM) | 38.7 (≈ 307 µM) | O=C(O)P(=O)(O)O [FOSCARNET] | > 300
